Measured values from article PMC4750707 (Antimicrobial Agents and Chemotherapy, 2016).
Converted amounts (≈) assume the structure as drawn.

Experiments:
E. coli PBP1b = target: T1, E. coli PBP1b (Escherichia coli, UniProt P02919); assay: PBP competition assay with Bocillin FL; format: binding
T1 sequence (P02919 1-844): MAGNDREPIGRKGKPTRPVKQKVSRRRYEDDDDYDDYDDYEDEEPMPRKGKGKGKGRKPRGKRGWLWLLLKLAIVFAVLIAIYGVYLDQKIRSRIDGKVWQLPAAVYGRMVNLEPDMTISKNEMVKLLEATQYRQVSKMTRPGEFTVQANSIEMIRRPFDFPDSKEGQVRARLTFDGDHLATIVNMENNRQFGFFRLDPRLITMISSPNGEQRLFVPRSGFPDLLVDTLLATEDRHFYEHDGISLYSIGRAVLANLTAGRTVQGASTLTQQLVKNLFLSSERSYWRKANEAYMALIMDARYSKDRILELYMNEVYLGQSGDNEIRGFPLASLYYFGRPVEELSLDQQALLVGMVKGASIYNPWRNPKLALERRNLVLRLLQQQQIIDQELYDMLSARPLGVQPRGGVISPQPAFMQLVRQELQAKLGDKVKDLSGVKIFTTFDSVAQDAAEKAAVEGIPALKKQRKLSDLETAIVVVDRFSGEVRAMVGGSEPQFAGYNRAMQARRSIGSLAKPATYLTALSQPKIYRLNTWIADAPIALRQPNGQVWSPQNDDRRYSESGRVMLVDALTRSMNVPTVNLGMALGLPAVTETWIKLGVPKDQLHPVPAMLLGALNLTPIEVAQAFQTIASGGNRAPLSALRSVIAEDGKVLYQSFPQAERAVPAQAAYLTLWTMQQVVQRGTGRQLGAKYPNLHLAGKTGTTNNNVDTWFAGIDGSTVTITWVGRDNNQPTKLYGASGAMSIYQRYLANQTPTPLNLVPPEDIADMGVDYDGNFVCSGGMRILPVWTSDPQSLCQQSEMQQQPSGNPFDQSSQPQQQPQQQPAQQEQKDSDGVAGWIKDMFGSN
How it was run: (§1)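 E. coli K-12 or P. aeruginosa 1771 grown in BHI at 35°C to A600 ~1.5. Cells in 50 mM phosphate pH 7.0 were French-pressed; membranes pelleted at 150,000 × g. Membranes (10–20 μg protein) were pre-incubated with test compound 10 min at 30°C, then Bocillin FL (100 μM final) 20 min. SDS-PAGE, fluorescence scan. IC50 in μg/ml from ≥8 concentrations versus no-drug control.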

E. coli = assay: Broth microdilution MIC; format: cell-based; conditions: Escherichia coli
How it was run: (§2)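 MICs by CLSI broth microdilution in cation-adjusted Mueller-Hinton broth. Strains grown in BHI broth at 35°C: E. coli K-12, P. aeruginosa 1771 and S. aureus ATCC 29213. H. influenzae Rd grown in BHI with Haemophilus test medium supplement (hemin and β-NAD, 15 μg/ml each).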

E. coli PBP4 = E. coli PBP4 (Escherichia coli, UniProt P24228); assay: PBP competition assay with Bocillin FL; format: binding
How it was run: as §1

P. aeruginosa PBP1a = P. aeruginosa PBP1a (Pseudomonas aeruginosa, UniProt Q07806); assay: PBP competition assay with Bocillin FL; format: binding
How it was run: as §1

H. influenzae PBP1a = H. influenzae PBP1a (Haemophilus influenzae, UniProt P31776); assay: PBP competition assay with Bocillin FL; format: binding
How it was run: (§3)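 H. influenzae Rd grown in supplemented BHI at 35°C (A600 0.6–0.7). Cells in KPN buffer (20 mM K-phosphate, 140 mM NaCl, pH 7.5), lysozyme-treated 30 min, French-pressed; membranes at 150,000 × g. Used 100–120 μg membrane protein. Test compound 10 min at 30°C, then Bocillin FL 100 μM final for 20 min. Gel fluorescence band volumes; IC50 from three assays of six concentrations.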

S. aureus = assay: Broth microdilution MIC; format: cell-based; conditions: Staphylococcus aureus, ATCC29213
How it was run: as §2

P. aeruginosa PBP3 = P. aeruginosa PBP3 (Pseudomonas aeruginosa, UniProt G3XD46); assay: PBP competition assay with Bocillin FL; format: binding
S. aureus PBP4 = target: T2, S. aureus PBP4 (Staphylococcus aureus, UniProt P72355); assay: PBP competition assay with Bocillin FL; format: binding
T2 sequence (P72355 25-431): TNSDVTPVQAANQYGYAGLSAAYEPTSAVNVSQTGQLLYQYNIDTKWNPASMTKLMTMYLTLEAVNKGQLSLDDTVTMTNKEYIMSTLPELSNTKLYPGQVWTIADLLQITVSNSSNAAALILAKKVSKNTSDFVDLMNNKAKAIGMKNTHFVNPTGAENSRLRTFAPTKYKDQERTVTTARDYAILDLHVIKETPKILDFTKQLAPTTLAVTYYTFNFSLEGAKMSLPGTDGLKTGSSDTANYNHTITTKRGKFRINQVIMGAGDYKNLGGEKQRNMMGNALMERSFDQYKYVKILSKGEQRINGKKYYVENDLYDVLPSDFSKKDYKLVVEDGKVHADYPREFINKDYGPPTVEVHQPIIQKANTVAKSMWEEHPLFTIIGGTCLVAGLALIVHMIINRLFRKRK

H. influenzae PBP1b = H. influenzae PBP1b (Haemophilus influenzae, UniProt P45345); assay: PBP competition assay with Bocillin FL; format: binding
How it was run: as §3

P. aeruginosa = assay: Broth microdilution MIC; format: cell-based; conditions: Pseudomonas aeruginosa
How it was run: as §2

S. aureus PBP3 = S. aureus PBP3 (Staphylococcus aureus, UniProt Q9XDB3); assay: PBP competition assay with Bocillin FL; format: binding
How it was run: (§4)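 S. aureus ATCC 29213 membranes were prepared in KPN buffer pH 7.5. Lysis used lysostaphin 400 μg/ml for 1 h at 37°C plus protease inhibitors, DNase and RNase, then French press. Membranes (10–20 μg protein) received test compound for 10 min at 30°C, then Bocillin FL 100 μM final for 20 min. SDS-PAGE band volumes; IC50 from three assays of six concentrations versus no-drug control.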

E. coli PBP5/6 = assay: PBP competition assay with Bocillin FL; format: binding, Escherichia coli; conditions: E. coli K-12 membranes; Bocillin FL 100 μM
How it was run: as §1

H. influenzae PBP5 = H. influenzae PBP5 (Haemophilus influenzae, UniProt P44466); assay: PBP competition assay with Bocillin FL; format: binding
How it was run: as §3

S. aureus PBP2 = S. aureus PBP2 (Staphylococcus aureus, UniProt Q9R744); assay: PBP competition assay with Bocillin FL; format: binding
How it was run: as §4

S. pneumoniae PBP2X = S. pneumoniae PBP2X (Streptococcus pneumoniae, UniProt P59676); assay: PBP competition assay with Bocillin FL; format: binding
How it was run: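 S. pneumoniae R6 was grown on blood agar at 37°C under 5% CO2, then in BHI with agitation to A600 ~1.0. Cells in KPN buffer pH 7.5 were lysozyme-treated and French-pressed; membranes (30–40 μg protein) were used. Test compound 10 min at 30°C, then Bocillin FL 100 μM final for 20 min. SDS-PAGE fluorescence; IC50 from three assays of six concentrations.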

Row | IC50 (E. coli PBP1b) [µM] | MIC (E. coli) [µg/mL] | IC50 (E. coli PBP4) [µM] | IC50 (P. aeruginosa PBP1a) [µM] | IC50 (H. influenzae PBP1a) [µM] | MIC (S. aureus) [µg/mL] | IC50 (P. aeruginosa PBP3) [µM] | IC50 (S. aureus PBP4) [µM] | IC50 (H. influenzae PBP1b) [µM] | MIC (P. aeruginosa) [µg/mL] | IC50 (S. aureus PBP3) [µM] | Relative binding (IC50) for PBP 5/6 (E. coli PBP5/6) [µg/mL] | IC50 (H. influenzae PBP5) [µM] | IC50 (S. aureus PBP2) [µM] | IC50 (S. pneumoniae PBP2X) [µM] | Binding to S. aureus PBP4 revealed by reduction of Bocillin FL labeling (S. aureus PBP4; S. aureus membranes, in presence of avibactam fixed at 4 μg/ml) | Compound
1 | > 39.9 | 0.06 to 0.1 (≈ 0.184 to 0.307 µM) | > 39.9 | > 39.9 |  |  |  |  |  |  |  |  |  |  |  |  | CC1(C)S[C@@H]2[C@H](/N=C/N3CCCCCC3)C(=O)N2[C@H]1C(=O)O [MEC, amdinocillin]
2 | > 49 | 8 (≈ 30.2 µM) | > 49 | > 49 | > 121 | 256 (≈ 965 µM) | 6.79 | > 965 | > 121 | > 128 | 588 | >13 | > 121 | 192 | > 241 |  | NC(=O)[C@@H]1CC[C@@H]2CN1C(=O)N2OS(=O)(=O)O [AVI, avibactam]
3 | 14.6 | 0.5 (≈ 0.915 µM) | > 45.7 | 0.348 |  | 16 (≈ 29.3 µM) | 0.0732 | > 14.6 |  | 4 (≈ 7.32 µM) | > 14.6 | >25 |  | 1.28 |  | affinity for PBP4 was much lower | CC(C)(O/N=C(\C(=O)N[C@@H]1C(=O)N2C(C(=O)[O-])=C(C[n+]3ccccc3)CS[C@H]12)c1csc(N)n1)C(=O)O [CAZ, ceftazidime]
